The record followed here is ChEMBL document CHEMBL1124364, “3-Sulfonyl-1-carba-1-dethiacephems” (1989).

≈ marks a conversion by molar mass, not a printed value.

Assay type in all cases: functional
For assay [1], the system named is Enterobacter cloacae. Put plainly: Minimum inhibitory concentration against Enterobacter cloacae (265A beta-lactamase containing). The conditions noted are these: Enterobacter cloacae; read-out: MIC. The procedure, abridged:
(§1)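 Agar dilution: compounds diluted in 0.1 M phosphate buffer pH 7.0 and incorporated into Mueller-Hinton agar with 1% Bacto-Supplement C at 50 °C. Fresh overnight cultures diluted to about 1×10^4 cells/µL; 1 µL spotted on plates. Incubated overnight at 35 °C in ambient air. MIC taken as the lowest concentration preventing visible growth.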

Assay [2] has as its system Enterobacter cloacae. Put plainly: Minimum inhibitory concentration against Enterobacter cloacae (EB5). The conditions noted are these: Enterobacter cloacae; read-out: MIC. In short, it runs like this:
as §1

Assay [3] relates to Escherichia coli. Put plainly: Minimum inhibitory concentration against Escherichia coli (EC14). The conditions noted are these: Escherichia coli; read-out: MIC. In short, it runs like this:
as §1

Assay [4] has as its system Escherichia coli. Put plainly: Minimum inhibitory concentration against Escherichia coli (TEM beta-lactamase containing). The conditions noted are these: Escherichia coli; read-out: MIC. In short, it runs like this:
as §1

In the next assay the test system is Haemophilus influenzae. Put plainly: Minimum inhibitory concentration against Haemophilus influenzae (C.L.). Particulars: Haemophilus influenzae; read-out: MIC. The procedure, abridged: as §1
In assay [5] the test system is Klebsiella. Put plainly: Minimum inhibitory concentration against Klebsiella (KAE beta-lactamase containing). The conditions noted are these: Klebsiella; read-out: MIC. The procedure, abridged: as §1
For assay [6], the system named is Klebsiella. Put plainly: Minimum inhibitory concentration against Klebsiella (X26). Particulars: Klebsiella; read-out: MIC. The procedure, abridged:
as §1

In the next assay the test system is Morganella morganii. Put plainly: Minimum inhibitory concentration against Proteus morganii (PR 15). The conditions noted are these: Morganella morganii; read-out: MIC. The procedure, abridged:
as §1

The test system of a further assay is Pseudomonas aeruginosa. Put plainly: Minimum inhibitory concentration against Pseudomonas aeruginosa (X528). Particulars: Pseudomonas aeruginosa; read-out: MIC. In short, it runs like this: as §1
The test system of a further assay is Providencia rettgeri. Put plainly: Minimum inhibitory concentration against Proteus rettgeri (C24). Particulars: Providencia rettgeri; read-out: MIC. In short, it runs like this:
as §1

The next assay deals with Salmonella. Put plainly: Minimum inhibitory concentration against Salmonella (X514). Particulars: Salmonella; read-out: MIC. In short, it runs like this:
as §1

The test system of assay [7] is Staphylococcus epidermidis. Put plainly: Minimum inhibitory concentration against Staphylococcus epidermidis (222). The conditions noted are these: Staphylococcus epidermidis; read-out: MIC. The procedure, abridged: as §1
A further assay relates to Streptococcus pyogenes. Put plainly: Minimum inhibitory concentration against Streptococcus pyogenes (C203). Particulars: Streptococcus pyogenes; read-out: MIC. The procedure, abridged:
as §1

Another assay has as its system Streptococcus pneumoniae. Put plainly: Minimum inhibitory concentration against Streptococcus pneumoniae (PARK). Particulars: Streptococcus pneumoniae; read-out: MIC. The procedure, abridged: as §1
A further assay relates to Staphylococcus aureus. Put plainly: Minimum inhibitory concentration against Staphylococcus aureus (X1.1). The conditions noted are these: Staphylococcus aureus; read-out: MIC. In short, it runs like this: as §1

As for `CO/N=C(/C(=O)N[C@@H]1C(=O)N2C(C(=O)O)=C(S(=O)(=O)C(C)C)CC[C@H]12)c1csc(N)n1`, the MIC in the assay with Enterobacter cloacae [1] is above 128 µg/mL; in the assay on Enterobacter cloacae [2] it was 1 µg/mL (≈ 2.12 µM); with Escherichia coli [3] it was 0.25 µg/mL (≈ 0.53 µM); with Escherichia coli [4] it was 1 µg/mL (≈ 2.12 µM); in the assay on Haemophilus influenzae, 0.5 µg/mL (≈ 1.06 µM); with Klebsiella [5], above 128 µg/mL. The MIC with Klebsiella [6] was 0.125 µg/mL (≈ 0.265 µM); in the assay on Morganella morganii, 4 µg/mL (≈ 8.48 µM); with Pseudomonas aeruginosa, above 128 µg/mL; with Providencia rettgeri, 0.25 µg/mL (≈ 0.53 µM); in the assay with Salmonella, 0.06 µg/mL (≈ 0.127 µM); in assay [7], 16 µg/mL (≈ 33.9 µM). The MIC in the assay with Streptococcus pyogenes was determined as 2 µg/mL (≈ 4.24 µM); in the assay on Streptococcus pneumoniae, 0.06 µg/mL (≈ 0.127 µM); in the assay with Staphylococcus aureus it was 8 µg/mL (≈ 17 µM).

As to `CO/N=C(/C(=O)N[C@@H]1C(=O)N2C(C(=O)O)=C(S(=O)(=O)C3CC3)CC[C@H]12)c1csc(N)n1`, the MIC was above 128 µg/mL in the assay with Enterobacter cloacae [1]; 0.5 µg/mL (≈ 1.06 µM) in the assay with Enterobacter cloacae [2]; 0.06 µg/mL (≈ 0.128 µM) in the assay with Escherichia coli [3]; 0.5 µg/mL (≈ 1.06 µM) in the assay on Escherichia coli [4]; 0.25 µg/mL (≈ 0.532 µM) in the assay with Haemophilus influenzae; above 128 µg/mL in the assay with Klebsiella [5]. Also, the MIC with Klebsiella [6] is 0.06 µg/mL (≈ 0.128 µM); in the assay with Morganella morganii, 2 µg/mL (≈ 4.26 µM); with Pseudomonas aeruginosa, above 128 µg/mL; with Providencia rettgeri, 1 µg/mL (≈ 2.13 µM); in the assay with Salmonella, 0.125 µg/mL (≈ 0.266 µM); in assay [7] it was 8 µg/mL (≈ 17 µM). Also, the values for the MIC in the assay with Streptococcus pyogenes, in the assay with Streptococcus pneumoniae and in the assay with Staphylococcus aureus were 0.015 µg/mL (≈ 0.0319 µM), 0.03 µg/mL (≈ 0.0639 µM) and 4 µg/mL (≈ 8.52 µM), respectively.

With `CCCS(=O)(=O)C1=C(C(=O)O)N2C(=O)[C@@H](NC(=O)/C(=N/OC)c3csc(N)n3)[C@H]2CC1`, the MIC in the assay on Enterobacter cloacae [1] is above 128 µg/mL; with Enterobacter cloacae [2], 1 µg/mL (≈ 2.12 µM); in the assay on Escherichia coli [3], 0.125 µg/mL (≈ 0.265 µM); in the assay with Escherichia coli [4], 1 µg/mL (≈ 2.12 µM); in the assay with Haemophilus influenzae, 0.25 µg/mL (≈ 0.53 µM); in the assay on Klebsiella [5], above 128 µg/mL. In addition, the MIC was 0.125 µg/mL (≈ 0.265 µM) in the assay with Klebsiella [6]; 2 µg/mL (≈ 4.24 µM) with Morganella morganii; above 128 µg/mL in the assay on Pseudomonas aeruginosa; 4 µg/mL (≈ 8.48 µM) with Providencia rettgeri; 0.125 µg/mL (≈ 0.265 µM) in the assay with Salmonella; 8 µg/mL (≈ 17 µM) in assay [7]. Moreover, the figures for the MIC in the assay on Streptococcus pyogenes, with Streptococcus pneumoniae and in the assay on Staphylococcus aureus were 0.03 µg/mL (≈ 0.0636 µM), 0.03 µg/mL (≈ 0.0636 µM) and 8 µg/mL (≈ 17 µM), respectively.

For the molecule `CO/N=C(/C(=O)N[C@@H]1C(=O)N2C(C(=O)O)=C(S(=O)(=O)c3ccccc3)CC[C@H]12)c1csc(N)n1`, the MIC in the assay on Enterobacter cloacae [1] was above 128 µg/mL; with Enterobacter cloacae [2], 8 µg/mL (≈ 15.8 µM); with Escherichia coli [3] it was 2 µg/mL (≈ 3.96 µM); in the assay with Escherichia coli [4] it was 8 µg/mL (≈ 15.8 µM); in the assay with Haemophilus influenzae it was 0.25 µg/mL (≈ 0.495 µM); with Klebsiella [5], above 128 µg/mL. Further, the MIC with Klebsiella [6] was 1 µg/mL (≈ 1.98 µM); with Morganella morganii, above 128 µg/mL; in the assay with Pseudomonas aeruginosa, above 128 µg/mL; with Providencia rettgeri, 1 µg/mL (≈ 1.98 µM); with Salmonella, 0.25 µg/mL (≈ 0.495 µM); in assay [7] it was 16 µg/mL (≈ 31.6 µM). Further, the figures for the MIC with Streptococcus pyogenes, in the assay with Streptococcus pneumoniae and with Staphylococcus aureus were 1 µg/mL (≈ 1.98 µM), 0.06 µg/mL (≈ 0.119 µM) and 8 µg/mL (≈ 15.8 µM), respectively.

As to `CO/N=C(/C(=O)N[C@@H]1C(=O)N2C(C(=O)O)=C(S(=O)(=O)c3c(C)noc3C)CC[C@H]12)c1csc(N)n1`, the MIC was above 128 µg/mL in the assay on Enterobacter cloacae [1]; 8 µg/mL (≈ 15.3 µM) with Enterobacter cloacae [2]; 2 µg/mL (≈ 3.81 µM) in the assay on Escherichia coli [3]; 8 µg/mL (≈ 15.3 µM) in the assay with Escherichia coli [4]; 0.25 µg/mL (≈ 0.477 µM) with Haemophilus influenzae; above 128 µg/mL in the assay with Klebsiella [5]. Also, the MIC was 1 µg/mL (≈ 1.91 µM) in the assay with Klebsiella [6]; 2 µg/mL (≈ 3.81 µM) in the assay with Morganella morganii; above 128 µg/mL in the assay on Pseudomonas aeruginosa; 16 µg/mL (≈ 30.5 µM) with Providencia rettgeri; 4 µg/mL (≈ 7.63 µM) in the assay on Salmonella; 8 µg/mL (≈ 15.3 µM) in assay [7]. For the same molecule, the MIC was determined as 0.03 µg/mL (≈ 0.0572 µM) with Streptococcus pyogenes, 0.03 µg/mL (≈ 0.0572 µM) in the assay on Streptococcus pneumoniae and 4 µg/mL (≈ 7.63 µM) in the assay with Staphylococcus aureus.

As to `CCS(=O)(=O)C1=C(C(=O)O)N2C(=O)[C@@H](NC(=O)/C(=N/OC)c3csc(N)n3)[C@H]2CC1`, the MIC with Enterobacter cloacae [1] was above 128 µg/mL; in the assay with Enterobacter cloacae [2], 1 µg/mL (≈ 2.19 µM); in the assay with Escherichia coli [3], 0.06 µg/mL (≈ 0.131 µM); in the assay with Haemophilus influenzae it was 0.25 µg/mL (≈ 0.546 µM); in the assay with Klebsiella [5], above 128 µg/mL; in the assay on Klebsiella [6], 0.06 µg/mL (≈ 0.131 µM). For the same molecule, the MIC with Morganella morganii is 2 µg/mL (≈ 4.37 µM); with Pseudomonas aeruginosa it was above 128 µg/mL; with Providencia rettgeri it was 0.125 µg/mL (≈ 0.273 µM); in the assay on Salmonella it was 0.06 µg/mL (≈ 0.131 µM); in assay [7], 16 µg/mL (≈ 35 µM); in the assay on Streptococcus pyogenes it was 0.03 µg/mL (≈ 0.0656 µM). The MIC in the assay on Streptococcus pneumoniae was found to be 0.03 µg/mL (≈ 0.0656 µM); with Staphylococcus aureus, 8 µg/mL (≈ 17.5 µM).
